# Laboratory results published in publication PMC4059259 (Journal of Medicinal Chemistry, 2014).
# Entries after “also recorded” stand apart in the source; their conditions may differ.
# Columns and labels:
# [1] = tested on: early liver stage parasites; conditions: cited from earlier work
# [2] = tested on: P. falciparum 3D7-GFP liver stage; assay: In vitro infection of human hepatocytes; format: cell-based; conditions: for decrease in proportion of hepatocytes infected with P. falciparum 3D7-GFP (GFP+/PI−): 72 h post infection
# P. falciparum 3D7 = assay: SYBR green I growth inhibition assay, blood stage; format: cell-based; conditions: Plasmodium falciparum, 3D7, read-out: IC50 in a third experiment
# PfAtg8 = assay: Immunoblot analysis of PfAtg8 in P. falciparum blood stage; format: cell-based; conditions: for delipidation of PfAtg8 (immunoblot): 6 hours
# [3] = target: T1, PfAtg8-PfAtg3 interaction (Plasmodium falciparum, UniProt Q8IJK2, C119S/C122S/C32I); assay: MMV SPR competition assay; format: binding, P. falciparum; conditions: read-out: inhibition of the PfAtg8-PfAtg3 interaction in primary SPR screen
# T1 sequence (Q8IJK2 1-124 C32I/C119S/C122S): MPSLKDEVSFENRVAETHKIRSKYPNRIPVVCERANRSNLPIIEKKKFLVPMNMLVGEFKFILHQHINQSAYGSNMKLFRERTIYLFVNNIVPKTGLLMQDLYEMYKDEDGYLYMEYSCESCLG
# T1 sequence (C0H519 1-313 partner): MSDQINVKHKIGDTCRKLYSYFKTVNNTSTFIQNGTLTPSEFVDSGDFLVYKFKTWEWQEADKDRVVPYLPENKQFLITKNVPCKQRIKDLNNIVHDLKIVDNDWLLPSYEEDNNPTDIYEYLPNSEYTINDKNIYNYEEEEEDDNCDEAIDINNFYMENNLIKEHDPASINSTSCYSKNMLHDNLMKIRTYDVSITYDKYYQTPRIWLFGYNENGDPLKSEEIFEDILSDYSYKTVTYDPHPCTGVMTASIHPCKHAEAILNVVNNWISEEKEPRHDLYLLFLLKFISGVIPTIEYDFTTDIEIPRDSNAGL
# Procedure, shortened: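 MBP-PfAtg3 immobilized on a CM5 chip, with MBP on the reference flowcell. Test compound (final 5 μM) or DMSO was mixed with 300 nM His6-PfAtg8CM in PBS pH 7.4 with 0.01% P20, final DMSO 3%, and injected. Binding read as SPR response versus DMSO control. Surface regenerated with 2 M MgCl2 between injections.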
# HC-04 cells = assay: Viability of HC-04 cells; format: cell-based, human; conditions: 30 μM
# human cell lines = conditions: ref PubChem AID: 660872, 685525, and 449705; cited from earlier work
# [4] = tested on: P. falciparum blood stage; assay: Parasite morphology in blood smears; format: cell-based; conditions: treatment concentration and duration used in the study (50 μM, 5 h)
# Procedure, shortened: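 Asynchronous FCR3 blood-stage culture (25% parasitemia; 37 °C, 2% hematocrit, RPMI with 10% human serum, 3% CO2/5% O2) washed in serum-free starvation medium. Resuspended in complete medium with 50 μM test compound or DMSO, or in starvation medium with DMSO, for 5 h. Morphology viewed by light microscopy at 100× at harvest.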
# [5] = tested on: Plasmodium yoelii liver stage cultures; conditions: screening concentration 10 μM; ref PubChem AID: 602118 and 602156, 18, 19; cited from earlier work
# PfAtg8^CM = target: T2, PfAtg8^CM (Plasmodium falciparum, UniProt Q8IJK2, C119S/C122S/C32I); assay: Direct binding of 1 to immobilized PfAtg8^CM by SPR; set-up: species or system P. falciparum
# T2 sequence (Q8IJK2 1-124 C32I/C119S/C122S): T1 sequence (Q8IJK2 1-124 C32I/C119S/C122S)
# Procedure, shortened: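 SPR direct binding: His12-PfAtg8CM captured on a nickel-preconditioned NTA chip to 3000 RU. Two-fold dilution series of test compound (top 75 μM) injected at 40 μL/min in PBS pH 7.4 with 0.01% P20 and 3% DMSO. Double referencing with interspersed blanks; DMSO calibration curve; binding constants fitted.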
# PfAtg3 = target: T3, PfAtg3 (Plasmodium falciparum, UniProt C0H519); assay: Direct binding of protein to immobilized 8 by SPR; set-up: species or system P. falciparum; conditions: data not shown
# T3 sequence (C0H519 1-313): T1 sequence (C0H519 1-313 partner)
# Procedure, shortened: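 Test compound captured on a neutravidin-coated SPR flowcell (130 RUs), with a control ligand on the reference flowcell (150 RUs). His6-PfAtg3 injected in duplicate in 10 mM HEPES pH 7.5, 150 mM NaCl, 0.05% P20. Regeneration after each cycle with 20 mM HEPES pH 7.4, 1% w/v SDS.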
smiles,measurement,setting,value
Cn1cnc(N)c2ncnc1-2 [3-methyladenine],effect on conversion of parasite into trophozoite form,[1],delay conversion of the parasite into its trophozoite form
"Cc1ccc(Nc2nc(-c3ccccn3)cs2)cc1 [Compound 1, N-(4-methylphenyl)-4-pyridin-2-yl-1,3-thiazol-2-amine]",intensity of GFP fluorescence in infected hepatocytes,[2]; 3 μM and 30 μM,dose-dependent reduction
same,decrease in proportion of hepatocytes infected with P. falciparum 3D7-GFP (GFP+/PI−),[2]; 3 μM,but not with 3 μM
same,decrease in proportion of hepatocytes infected with P. falciparum 3D7-GFP (GFP+/PI−),[2]; 30 μM,~50%
same,IC50,P. falciparum 3D7,3.3 µM
same,delipidation of PfAtg8 (immunoblot),PfAtg8; 12.5 μM,dose-dependent increase in delipidation of PfAtg8
same,delipidation of PfAtg8 (immunoblot),PfAtg8; 25 μM,unlipidated PfAtg8 is the predominant species
same,PfAtg8 protein levels (immunoblot),"PfAtg8; 50 μM (cytocidal, high levels), 5 h, FCR3",drastic increase in PfAtg8 protein levels
same,inhibition at 5 µM,[3],≥ 25%
same,cell death in HC-04 cells,HC-04 cells,did not observe cell death
same,reported cytotoxicity in human cell lines,human cell lines,much lower than that of compounds 2 or 3
same,parasite morphology,[4],parasite morphology appeared normal
same,inhibition of P. yoelii liver stage,[5],≤ 50%
same,direct binding to PfAtg8^CM (SPR response),PfAtg8^CM,dose-dependent increase in SPR response; also recorded: directly binds to PfAtg8
"CSc1ccccc1C(=O)Nc1nc(-c2ccccn2)cs1 [Compound 2, 2-methylsulfanyl-N-(4-pyridin-2-yl-1,3-thiazol-2-yl)benzamide]",inhibition at 5 µM,[3],≥ 25%
"O=C(Nc1nc(-c2ccccn2)cs1)c1ccccc1Br [Compound 3, 2-bromo-N-(4-pyridin-2-yl-1,3-thiazol-2-yl)benzamide]",inhibition at 5 µM,[3],≥ 25%
"Cc1ccc(-c2cc3c(SCC(=O)Nc4cc(C(F)(F)F)ccc4Cl)nccn3n2)cc1 [Compound 4, N-[2-chloro-5-(trifluoromethyl)phenyl]-2-[2-(4-methylphenyl)pyrazolo[1,5-a]pyrazin-4-yl]sulfanylacetamide]",inhibition at 5 µM,[3],≥ 25%
"CN(C)c1ccc(N2C(N)=NC(N)=NC2(C)C)cc1 [Compound 5, 1-[4-(dimethylamino)phenyl]-6,6-dimethyl-1,3,5-triazine-2,4-diamine]",inhibition at 5 µM,[3],≥ 25%
"Brc1ccc(Nc2nc3ccccc3nc2Nc2ccc(Br)cc2)cc1 [Compound 6, 2-N,3-N-bis(4-bromophenyl)quinoxaline-2,3-diamine]",inhibition at 5 µM,[3],≥ 25%
"O=C(CCCC[C@H]1SC[C@H]2NC(=O)N[C@H]21)NCCCCCC(=O)NNCc1ccc(C(=O)Nc2nc(-c3ccccn3)cs2)cc1 [Compound 8, 4-[[2-[6-[5-[(3aR,4R,6aS)-2-Oxo-1,3,3a,4,6,6a-hexahydrothieno[3,4-d]imidazol-4-yl]pentanoylamino]hexanoyl]hydrazinyl]methyl]-N-(4-pyridin-2-yl-1,3-thiazol-2-yl)benzamide]",binding of recombinant PfAtg3 to immobilized 8,PfAtg3,did not bind
